Assays:
[1] = Antioxidant scavenging activity against AAPH-induced peroxyl radical assessed as trolox equivalent per uM of compound by ORAC-fluorescein assay; assay type: physicochemical
Procedure, shortened: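 Peroxyl radicals generated by AAPH (12 mM final) at 37 °C in 75 mM phosphate buffer pH 7.4. Sample (0.5–10 µM) was preincubated 15 min with fluorescein (300 nM final), then AAPH added. Fluorescence (ex 485/em 535 nm) read every 60 s for 90 min. Net AUC vs blank was calibrated against Trolox (1–8 µM final). Each run fourfold, at least four independent runs.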

Butyrylcholinesterase = Butyrylcholinesterase (Equus caballus, UniProt Q9N1N9); assay: Inhibition of equine serum BuChE by Ellman's assay
Procedure, shortened: (§1)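 Ellman photometric assay with electric eel AChE (type VI-S) or equine serum BChE (enzyme solution 2.5 U/mL) in phosphate buffer, pH 8.0. Enzyme and inhibitor stand together for 5 min, then DTNB is added. The reaction starts with acetylthiocholine (AChE) or butyrylthiocholine (BChE), and A412 is read 2.5 min later at 25 °C. At least five concentrations (highest 10^-4 M final) are run in triplicate. Percent activity versus the no-inhibitor reference is plotted against log concentration; each value is the mean of ≥3 independent runs.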

Acetylcholinesterase = Acetylcholinesterase (Electrophorus electricus, UniProt O42275); assay: Inhibition of electric eel AChE type 6S by Ellman's assay
[2] = Selectivity ratio of IC50 for electric eel AChE to IC50 for equine serum BuChE
[3] = Cytotoxicity against mouse brain N11 cells from by MTT assay; assay type: cell-based
Procedure, shortened: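 N11 microglia (embryonic mouse brain, retrovirus-immortalized) were kept in DMEM with 10% heat-inactivated FCS and 2 mM glutamine. Cells were seeded at 5×10³/well and grown 24 h, then exposed 24 h to compound or solvent in phenol-red-free medium with 1% FCS.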

[4] = target: Acetylcholinesterase (Electrophorus electricus) (UniProt O42275); assay: Inhibition of electric eel AChE at 10 uM by Ellman's assay; procedure, shortened: as §1
Acetylcholinesterase (Electrophorus electricus), sequence (O42275 24-633 limits assumed): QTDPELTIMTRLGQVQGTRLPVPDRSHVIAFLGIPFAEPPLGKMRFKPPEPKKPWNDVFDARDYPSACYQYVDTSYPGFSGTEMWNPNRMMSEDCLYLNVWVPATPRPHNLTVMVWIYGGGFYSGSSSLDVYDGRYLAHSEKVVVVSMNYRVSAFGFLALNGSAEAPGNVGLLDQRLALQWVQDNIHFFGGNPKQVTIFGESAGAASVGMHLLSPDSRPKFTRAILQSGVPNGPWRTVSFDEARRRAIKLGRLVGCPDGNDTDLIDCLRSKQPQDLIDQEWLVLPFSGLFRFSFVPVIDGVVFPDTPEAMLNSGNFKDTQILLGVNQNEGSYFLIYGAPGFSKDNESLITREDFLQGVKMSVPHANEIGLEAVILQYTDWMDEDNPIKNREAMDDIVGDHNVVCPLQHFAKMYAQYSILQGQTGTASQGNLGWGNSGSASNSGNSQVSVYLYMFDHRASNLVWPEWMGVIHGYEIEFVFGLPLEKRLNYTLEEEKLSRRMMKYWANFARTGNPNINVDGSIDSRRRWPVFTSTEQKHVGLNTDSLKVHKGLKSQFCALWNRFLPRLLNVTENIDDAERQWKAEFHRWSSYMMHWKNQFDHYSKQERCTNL

Acetylcholinesterase, sequence (O42275 whole entry): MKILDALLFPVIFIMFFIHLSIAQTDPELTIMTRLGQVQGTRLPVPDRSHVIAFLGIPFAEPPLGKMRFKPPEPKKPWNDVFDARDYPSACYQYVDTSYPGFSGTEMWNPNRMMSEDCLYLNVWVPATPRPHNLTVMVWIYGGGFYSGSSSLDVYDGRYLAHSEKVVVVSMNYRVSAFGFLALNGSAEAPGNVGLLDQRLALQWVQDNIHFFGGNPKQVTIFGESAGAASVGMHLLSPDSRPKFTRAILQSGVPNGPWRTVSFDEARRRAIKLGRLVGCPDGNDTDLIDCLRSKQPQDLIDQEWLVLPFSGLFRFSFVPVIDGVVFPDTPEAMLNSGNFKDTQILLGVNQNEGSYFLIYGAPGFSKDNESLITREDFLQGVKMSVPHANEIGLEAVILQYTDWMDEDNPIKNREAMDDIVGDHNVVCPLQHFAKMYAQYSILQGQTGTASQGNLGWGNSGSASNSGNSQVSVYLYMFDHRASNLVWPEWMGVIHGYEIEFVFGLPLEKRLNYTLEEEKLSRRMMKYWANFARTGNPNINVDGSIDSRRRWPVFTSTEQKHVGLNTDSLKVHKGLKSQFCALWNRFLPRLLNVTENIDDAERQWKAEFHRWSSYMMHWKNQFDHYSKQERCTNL
Butyrylcholinesterase, sequence (Q9N1N9 whole entry): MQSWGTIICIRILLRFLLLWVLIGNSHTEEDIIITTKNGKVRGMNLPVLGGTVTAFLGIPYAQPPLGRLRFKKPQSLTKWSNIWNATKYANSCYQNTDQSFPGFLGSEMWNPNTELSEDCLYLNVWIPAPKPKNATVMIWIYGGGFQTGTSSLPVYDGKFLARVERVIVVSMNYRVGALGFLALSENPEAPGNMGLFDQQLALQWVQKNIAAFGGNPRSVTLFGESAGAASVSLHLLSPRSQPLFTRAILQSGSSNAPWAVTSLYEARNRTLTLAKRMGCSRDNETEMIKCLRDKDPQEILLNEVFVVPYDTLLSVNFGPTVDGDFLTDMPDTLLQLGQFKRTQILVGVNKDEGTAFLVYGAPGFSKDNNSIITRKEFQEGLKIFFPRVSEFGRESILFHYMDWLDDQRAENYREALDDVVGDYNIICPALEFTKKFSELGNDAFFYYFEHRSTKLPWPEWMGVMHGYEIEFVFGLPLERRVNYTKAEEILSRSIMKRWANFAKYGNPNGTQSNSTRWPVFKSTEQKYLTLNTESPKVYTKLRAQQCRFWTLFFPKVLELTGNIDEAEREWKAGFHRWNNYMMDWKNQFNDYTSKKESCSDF

O=C(O)CCCCC1CCSS1 (stereo not drawn) [LIPOIC ACID, ALPHA]
Activity [1]: 0.6

NCCCC/N=c1/c2ccc(Cl)cc2nc2n1CCC2
IC50 (Butyrylcholinesterase): 720 nM
IC50 (Acetylcholinesterase): 480 nM
Ratio IC50 [2]: 0.7

NCCCCCCC/N=c1/c2ccc(Cl)cc2nc2n1CCC2
IC50 (Butyrylcholinesterase): 710 nM
IC50 (Acetylcholinesterase): 4060 nM
Ratio IC50 [2]: 5.7

NCCCCCCCC/N=c1/c2ccccc2nc2n1CCCCCC2
IC50 [3]: 3740 nM
IC50 (Butyrylcholinesterase): 46 nM
IC50 (Acetylcholinesterase): 3400 nM
Activity [1]: 0.1
Ratio IC50 [2]: 73.9

O=C(CCCCC1CCSS1)NCCCCCC/N=c1/c2ccc(Cl)cc2nc2n1CCC2 (stereo unspecified)
IC50 (Butyrylcholinesterase): 26 nM
IC50 (Acetylcholinesterase): 740 nM
Ratio IC50 [2]: 28.8

CCCC/N=c1/c2ccc(Cl)cc2nc2n1CCC2
Ratio IC50 [2]: 1.7

c1ccc(C/N=c2/c3ccccc3nc3n2CCCCCCC3)cc1
IC50 (Butyrylcholinesterase): 1100 nM
IC50 (Acetylcholinesterase): > 500000 nM

NCCCCCC/N=c1/c2ccc(Cl)cc2nc2n1CCC2
IC50 [3]: 6010 nM
IC50 (Butyrylcholinesterase): 380 nM
IC50 (Acetylcholinesterase): 1490 nM
Activity [1]: 0.2
Ratio IC50 [2]: 3.9

N=c1c2ccccc2nc2n1CCC2
Ratio IC50 [2]: 1.8

NCCCCCCCC/N=c1/c2ccc(Cl)cc2nc2n1CCC2
IC50 [3]: 6270 nM
IC50 (Butyrylcholinesterase): 12 nM
IC50 (Acetylcholinesterase): 130 nM
Activity [1]: 0.1
Ratio IC50 [2]: 10.7

O=C(CCCCC1CCSS1)NCCCC/N=c1/c2ccc(Cl)cc2nc2n1CCC2 (stereo unspecified)
IC50 (Butyrylcholinesterase): 170 nM
IC50 (Acetylcholinesterase): 4580 nM
Ratio IC50 [2]: 27.1

O=C(CCCCC1CCSS1)NCCCCCCCC/N=c1/c2ccccc2nc2n1CCCCCC2 (stereo unspecified)
IC50 [3]: 6540 nM
IC50 (Butyrylcholinesterase): 23 nM
inhibition [4]: < 10%
Activity [1]: 0.4
Ratio IC50 [2]: > 5000

NCCCCC/N=c1/c2ccc(Cl)cc2nc2n1CCC2
IC50 (Butyrylcholinesterase): 190 nM
IC50 (Acetylcholinesterase): 170 nM
Ratio IC50 [2]: 0.9

O=C(CCCCC1CCSS1)NCCC/N=c1/c2ccc(Cl)cc2nc2n1CCC2 (stereo unspecified)
IC50 [3]: 7510 nM
IC50 (Butyrylcholinesterase): 2580 nM
IC50 (Acetylcholinesterase): 2840 nM
Activity [1]: 0.8
Ratio IC50 [2]: 1.1

O=C(CCCCC1CCSS1)NCCCCC/N=c1/c2ccc(Cl)cc2nc2n1CCC2 (stereo unspecified)
IC50 (Butyrylcholinesterase): 53 nM
IC50 (Acetylcholinesterase): 4380 nM
Ratio IC50 [2]: 83

O=C(CCCCC1CCSS1)NCCCCCCC/N=c1/c2ccc(Cl)cc2nc2n1CCC2 (stereo unspecified)
IC50 (Butyrylcholinesterase): 14 nM
IC50 (Acetylcholinesterase): 1940 nM
Ratio IC50 [2]: 134

O=C(CCCCC1CCSS1)NCCCCCCCC/N=c1/c2ccc(Cl)cc2nc2n1CCC2 (stereo unspecified)
IC50 [3]: 10200 nM
IC50 (Butyrylcholinesterase): 5.7 nM
IC50 (Acetylcholinesterase): 468 nM
Activity [1]: 0.5
Ratio IC50 [2]: 82

Clc1ccc2/c(=N/CCCCCCCC/N=c3/c4ccc(Cl)cc4nc4n3CCC4)n3c(nc2c1)CCC3
IC50 (Butyrylcholinesterase): 45 nM
IC50 (Acetylcholinesterase): 50 nM

NCCC/N=c1/c2ccc(Cl)cc2nc2n1CCC2
IC50 (Butyrylcholinesterase): 10200 nM
IC50 (Acetylcholinesterase): 19000 nM
Ratio IC50 [2]: 1.9
